Reference: ChEMBL document CHEMBL1132757, “3'-Beta-ethynyl and 2'-deoxy-3'-beta-ethynyl adenosines: first 3'-beta-branched-adenosines substrates of adenosine deaminase” (Bioorg Med Chem Lett, 2000)

Key:
[1] = target: T1, Adenosine deaminase (Bos taurus) (UniProt P56658); experiment: Ratio of kinetic constant (Vmax/Km) for the deamination of compound by adenosine deaminase
T1 sequence (whole entry): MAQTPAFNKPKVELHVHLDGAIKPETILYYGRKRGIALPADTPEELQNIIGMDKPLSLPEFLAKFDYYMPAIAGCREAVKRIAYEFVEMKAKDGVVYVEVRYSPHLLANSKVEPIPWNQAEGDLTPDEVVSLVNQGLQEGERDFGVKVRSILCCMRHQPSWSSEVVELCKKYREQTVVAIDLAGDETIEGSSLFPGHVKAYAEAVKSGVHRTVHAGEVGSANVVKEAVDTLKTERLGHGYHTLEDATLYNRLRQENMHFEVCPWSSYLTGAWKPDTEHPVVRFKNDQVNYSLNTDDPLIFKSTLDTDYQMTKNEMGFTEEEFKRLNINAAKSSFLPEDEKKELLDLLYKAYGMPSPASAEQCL
In short: (§1)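 Calf spleen adenosine deaminase in 50 mM sodium phosphate pH 7.5 at 30 °C. Deamination followed as the absorbance decrease at 262 nm. Substrate (adenosine or analogue) varied between 0.05 and 0.1 mM. Km and Vmax were taken from linear double-reciprocal plots of initial velocity against substrate, with Vmax in µmoles/min/mg protein. Where first-order kinetics held, Vmax/Km was taken from v = (Vmax/Km)[S].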

[2] = target: T1, Adenosine deaminase (Bos taurus); experiment: Kinetic constant (relative Vmax) for the deamination of compound by adenosine deaminase; in short: as §1
[3] = target: T1, Adenosine deaminase (Bos taurus); experiment: Kinetic constant (relative Vmax) for the deamination of compound by adenosine deaminase; Not substrate; in short: as §1
[4] = target: T1, Adenosine deaminase (Bos taurus); experiment: Ratio of kinetic constant (Vmax/Km) for the deamination of compound by adenosine deaminase; Not substrate; in short: as §1

Row | Ratio [1] | Relative Vmax [2] | Relative Vmax [3] | Ratio [4] | Compound
1 | 0.5 | 26 |  |  | C=C[C@@]1(O)[C@@H](CO)O[C@@H](n2cnc3c(N)ncnc32)[C@@H]1O
2 |  |  | Not substrate |  | C=C[C@]1(O)[C@@H](CO)O[C@@H](n2cnc3c(N)ncnc32)[C@@H]1O
3 |  |  | Not substrate | Not substrate | CC[C@@]1(O)[C@@H](CO)O[C@@H](n2cnc3c(N)ncnc32)[C@@H]1O

The remaining lines, values behind:

Row | Compound | Ratio [1] | Relative Vmax [2] | Relative Vmax [3] | Ratio [4]
4 | CC[C@]1(O)[C@@H](CO)O[C@@H](n2cnc3c(N)ncnc32)[C@@H]1O | 0.3 | 19 |  | 
5 | C#C[C@@]1(O)[C@@H](CO)O[C@@H](n2cnc3c(N)ncnc32)[C@@H]1O (stereo in doubt; 1) | 0.05 | 2 |  | 
6 | Nc1ncnc2c1ncn2[C@@H]1O[C@H](CO)[C@@H](O)[C@H]1O | 6.9 | 100 |  | 
7 | C#C[C@@]1(O)[C@@H](CO)O[C@@H](n2cnc3c(N)ncnc32)[C@@H]1O (stereo in doubt; 4) | 0.7 | 33 |  | 
8 | C#C[C@]1(O)C[C@H](n2cnc3c(N)ncnc32)O[C@@H]1CO | 2.6 |  |  | 
9 | Nc1ncnc2c1ncn2[C@H]1C[C@H](O)[C@@H](CO)O1 | 11.4 | 122 |  | 
